# Laboratory results as given in ChEMBL document CHEMBL4689842, “EUbOPEN Chemogenomics Library wave 1” (2021).
# Test system: HEK-293T
# Assay: Multiplex assay against HEK293T;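 as to Population Tubulin-Different-Phenotype (%): share of the cells with healthy nuclei that show this phenotype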
# Assay type: toxicity, cell-based
# Details: human
# Procedure, shortened: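 Compound was added to live cells that had been stained at seeding with Hoechst33342, BioTracker Green Microtubule Cytoskeleton Dye, MitoTracker Red and Annexin V Alexa Fluor 680, and imaging followed on a CQ1 microscope at 37°C and 5% CO2. CellPathfinder machine-learning gating divided cells into Hoechst high-intensity objects or normal cells, normal cells into healthy, pyknosed or fragmented nuclei, and pyknosed cells into mitotic or apoptotic. Tubulin, mitochondrial-mass and membrane-permeability phenotypes are per cents of healthy-nucleus cells.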
# [1] = 12 h, 1 µM, compound concentration 1 uM, replicate 1
# [2] = 12 h, 1 µM, compound concentration 1 uM, replicate 2
# [3] = 12 h, 10 µM, compound concentration 10 uM, replicate 1
# [4] = 12 h, 10 µM, compound concentration 10 uM, replicate 2
# [5] = 24 h, 1 µM, compound concentration 1 uM, replicate 1
# [6] = 24 h, 1 µM, compound concentration 1 uM, replicate 2
# [7] = 24 h, 10 µM, compound concentration 10 uM, replicate 1
# [8] = 24 h, 10 µM, compound concentration 10 uM, replicate 2
# [9] = 48 h, 1 µM, compound concentration 1 uM, replicate 1
# [10] = 48 h, 1 µM, compound concentration 1 uM, replicate 2
# [11] = 48 h, 10 µM, compound concentration 10 uM, replicate 1
# [12] = 48 h, 10 µM, compound concentration 10 uM, replicate 2
smiles,measurement,setting,value
N#Cc1cccc(C(=O)Nc2cc(-c3ccccc3)nn2-c2ccccc2)c1,Population Apoptotic (%),[1],48%
same,Population Healthy Nuclei (%),[1],41%
same,Population Hoechst High Intensity Objects (%),[1],13%
same,Population Membrane Permeable-Phenotype (%),[1],2%
same,Population Mitochondria Different-Phenotype (%),[1],85%
same,Population Mitotic Cells (%),[1],51%
same,Population Normal (%),[1],86%
same,Population Pyknosed Nuclei (%),[1],49%
same,Population Tubulin-Different-Phenotype (%),[1],64%
same,Total Cell Count,[1],315
same,Population Apoptotic (%),[2],16%
same,Population Fragmented Nuclei (%),[2],8%
same,Population Healthy Nuclei (%),[2],42%
same,Population Hoechst High Intensity Objects (%),[2],6%
same,Population Membrane Permeable-Phenotype (%),[2],18%
same,Population Mitochondria Different-Phenotype (%),[2],23%
same,Population Mitotic Cells (%),[2],83%
same,Population Normal (%),[2],93%
same,Population Pyknosed Nuclei (%),[2],48%
same,Population Tubulin-Different-Phenotype (%),[2],45%
same,Total Cell Count,[2],182
same,Population Apoptotic (%),[3],73%
same,Population Fragmented Nuclei (%),[3],8%
same,Population Healthy Nuclei (%),[3],33%
same,Population Hoechst High Intensity Objects (%),[3],14%
same,Population Membrane Permeable-Phenotype (%),[3],5%
same,Population Mitochondria Different-Phenotype (%),[3],97%
same,Population Mitotic Cells (%),[3],26%
same,Population Normal (%),[3],86%
same,Population Pyknosed Nuclei (%),[3],57%
same,Total Cell Count,[3],300
same,Population Apoptotic (%),[4],45%
same,Population Fragmented Nuclei (%),[4],5%
same,Population Healthy Nuclei (%),[4],25%
same,Population Hoechst High Intensity Objects (%),[4],5%
same,Population Membrane Permeable-Phenotype (%),[4],14%
same,Population Mitochondria Different-Phenotype (%),[4],73%
same,Population Mitotic Cells (%),[4],54%
same,Population Normal (%),[4],94%
same,Population Pyknosed Nuclei (%),[4],68%
same,Population Tubulin-Different-Phenotype (%),[4],100%
same,Total Cell Count,[4],174
same,Population Apoptotic (%),[5],45%
same,Population Fragmented Nuclei (%),[5],9%
same,Population Healthy Nuclei (%),[5],37%
same,Population Hoechst High Intensity Objects (%),[5],12%
same,Population Membrane Permeable-Phenotype (%),[5],4%
same,Population Mitochondria Different-Phenotype (%),[5],61%
same,Population Mitotic Cells (%),[5],54%
same,Population Normal (%),[5],87%
same,Population Pyknosed Nuclei (%),[5],53%
same,Population Tubulin-Different-Phenotype (%),[5],51%
same,Total Cell Count,[5],328
same,Population Apoptotic (%),[6],12%
same,Population Fragmented Nuclei (%),[6],6%
same,Population Healthy Nuclei (%),[6],53%
same,Population Hoechst High Intensity Objects (%),[6],4%
same,Population Membrane Permeable-Phenotype (%),[6],14%
same,Population Mitochondria Different-Phenotype (%),[6],21%
same,Population Mitotic Cells (%),[6],88%
same,Population Normal (%),[6],95%
same,Population Pyknosed Nuclei (%),[6],39%
same,Population Tubulin-Different-Phenotype (%),[6],45%
same,Total Cell Count,[6],200
same,Population Apoptotic (%),[7],65%
same,Population Fragmented Nuclei (%),[7],7%
same,Population Healthy Nuclei (%),[7],27%
same,Population Hoechst High Intensity Objects (%),[7],15%
same,Population Membrane Permeable-Phenotype (%),[7],4%
same,Population Mitochondria Different-Phenotype (%),[7],97%
same,Population Mitotic Cells (%),[7],34%
same,Population Normal (%),[7],84%
same,Population Pyknosed Nuclei (%),[7],65%
same,Population Tubulin-Different-Phenotype (%),[7],95%
same,Total Cell Count,[7],309
same,Population Apoptotic (%),[8],67%
same,Population Fragmented Nuclei (%),[8],5%
same,Population Healthy Nuclei (%),[8],31%
same,Population Hoechst High Intensity Objects (%),[8],4%
same,Population Membrane Permeable-Phenotype (%),[8],8%
same,Population Mitochondria Different-Phenotype (%),[8],84%
same,Population Mitotic Cells (%),[8],33%
same,Population Normal (%),[8],95%
same,Population Pyknosed Nuclei (%),[8],62%
same,Population Tubulin-Different-Phenotype (%),[8],100%
same,Total Cell Count,[8],167
same,Population Apoptotic (%),[9],46%
same,Population Fragmented Nuclei (%),[9],11%
same,Population Healthy Nuclei (%),[9],49%
same,Population Hoechst High Intensity Objects (%),[9],15%
same,Population Membrane Permeable-Phenotype (%),[9],4%
same,Population Mitochondria Different-Phenotype (%),[9],29%
same,Population Mitotic Cells (%),[9],53%
same,Population Normal (%),[9],84%
same,Population Pyknosed Nuclei (%),[9],38%
same,Population Tubulin-Different-Phenotype (%),[9],44%
same,Total Cell Count,[9],415
same,Population Apoptotic (%),[10],19%
same,Population Fragmented Nuclei (%),[10],6%
same,Population Healthy Nuclei (%),[10],77%
same,Population Hoechst High Intensity Objects (%),[10],4%
same,Population Membrane Permeable-Phenotype (%),[10],15%
same,Population Mitochondria Different-Phenotype (%),[10],4%
same,Population Mitotic Cells (%),[10],80%
same,Population Normal (%),[10],95%
same,Population Pyknosed Nuclei (%),[10],16%
same,Population Tubulin-Different-Phenotype (%),[10],42%
same,Total Cell Count,[10],356
same,Population Apoptotic (%),[11],53%
same,Population Fragmented Nuclei (%),[11],14%
same,Population Healthy Nuclei (%),[11],23%
same,Population Hoechst High Intensity Objects (%),[11],11%
same,Population Membrane Permeable-Phenotype (%),[11],5%
same,Population Mitochondria Different-Phenotype (%),[11],78%
same,Population Mitotic Cells (%),[11],46%
same,Population Normal (%),[11],88%
same,Population Pyknosed Nuclei (%),[11],62%
same,Population Tubulin-Different-Phenotype (%),[11],100%
same,Total Cell Count,[11],332
same,Population Apoptotic (%),[12],63%
same,Population Fragmented Nuclei (%),[12],6%
same,Population Healthy Nuclei (%),[12],42%
same,Population Hoechst High Intensity Objects (%),[12],7%
same,Population Membrane Permeable-Phenotype (%),[12],17%
same,Population Mitochondria Different-Phenotype (%),[12],65%
same,Population Mitotic Cells (%),[12],36%
same,Population Normal (%),[12],92%
same,Population Pyknosed Nuclei (%),[12],50%
same,Population Tubulin-Different-Phenotype (%),[12],98%
same,Total Cell Count,[12],204
